Measured values: ChEMBL document CHEMBL4725336, “Anti-cancer potential of (1,2-dihydronaphtho[2,1-b]furan-2-yl)methanone derivatives” (Bioorg Med Chem Lett, 2020)
Active and inactive are the calls of the source. The rule behind the calls is not given here.

Key:
MDA-MB-468 [1] = experiment: Induction of apoptosis in human MDA-MB-468 cells assessed as increase in p53 expression at 10 to 30 uM by Western blot analysis; type: functional, cell-based; conditions: dose microM 10-30
In short: (§1)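 MDA-MB-468 cells were treated with 10, 20 and 30 μM. Bcl2, Bax, cleaved caspase-3, p53 and pBad were probed by Western blot, and band expression was quantified.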

MCF7 [2] = experiment: Induction of ROS generation in human MCF7 cells assessed as increase in fluorescence intensity after 12 hrs by DCFDA staining based microscopy analysis; type: functional, cell-based; conditions: dose microM 10-30, time 12.0 hrs
In short: (§2)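 Cells were exposed to 0, 10, 20 or 30 μM for 12 h, then stained with DCFDA (100 μM) for 30 min. Green fluorescence was imaged by microscopy and intensity was also read spectrophotometrically. Data are the mean of three experiments ±SD.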

MDA-MB-468 [3] = experiment: Induction of mitochondrial membrane potential loss in human MDA-MB-468 cells at 10 to 30 uM by JC-1 staining based analysis; type: functional, cell-based; conditions: dose microM 10-30, TDE = time-dependent effect
In short: (§3)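 Cells were given 10, 20 and 30 μM and stained with JC-1. Mitochondrial membrane potential change was read as the shift from red to green fluorescence, i.e. the red/green ratio, across concentration and time.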

MDA-MB-468 [4] = experiment: Induction of apoptosis in human MDA-MB-468 cells assessed as increase in cleaved caspase-3 expression at 10 to 30 uM in presence of pan-caspase inhibitor z-VAD-FMK by Western blot analysis; type: functional, cell-based; conditions: dose microM 10-30
In short: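 MDA-MB-468 cells were exposed to the caspase inhibitor Z-VAD-FMK, then treated with 10, 20 or 30 μM. Cleaved caspase-3 was detected by Western blot and quantified.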

MDA-MB-468 [5] = experiment: Induction of ROS generation in human MDA-MB-468 cells assessed as increase in fluorescence intensity after 12 hrs by DCFDA staining based microscopy analysis; type: functional, cell-based; conditions: dose microM 10-30, time 12.0 hrs; in short: as §2
[6] = Selectivity index, ratio of LD50 for human WI-38 cells to LD50 for human MDA-MB-231 cells assessed as inhibition of cell proliferation by MTT assay; type: toxicity; conditions: WI-38 cells and MDA-MB-231 cells, read-out: Selectivity Index
[7] = Selectivity index, ratio of LD50 for human WI-38 cells to LD50 for human MCF7 cells assessed as inhibition of cell proliferation by MTT assay; type: toxicity; conditions: WI-38 cells and MCF7 cells, read-out: Selectivity Index
In short: (§4)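 MTT proliferation assay on cells treated with 0–50 μM. LD50 was derived for each cell line, and the selectivity index was calculated as WI-38 LD50 divided by cancer-cell LD50.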

MDA-MB-468 [8] = experiment: Induction of apoptosis in human MDA-MB-468 cells assessed as activation of caspase-3 cleavage at 10 to 30 uM by Western blot analysis; type: functional, cell-based; conditions: dose microM 10-30; in short: as §1
MCF7 [9] = experiment: Induction of apoptosis in human MCF7 cells at 30 uM measured after 24 hrs by annexinV-FITC/propidium iodide staining based flow cytometry analysis relative to control; type: functional
In short: (§5)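 Cells were treated with 0, 10, 20 and 30 μM for 24 h, then stained with Annexin V-FITC/PI. Apoptotic cells were quantified by flow cytometry from dot plots against untreated cells.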

MDA-MB-468 [10] = experiment: Induction of apoptosis in human MDA-MB-468 cells assessed as decrease in Bcl2 expression at 10 to 30 uM by Western blot analysis; type: functional, cell-based; conditions: dose microM 10-30; in short: as §1
[11] = Selectivity index, ratio of LD50 for human WI-38 cells to LD50 for mouse 4T1 cells assessed as inhibition of cell proliferation by MTT assay
In short: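 Selectivity index computed as MTT-derived LD50 in non-cancerous WI-38 lung fibroblasts divided by LD50 in the cancer line (cells exposed to 0-50 μM).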

MCF7 [12] = experiment: Induction of mitochondrial ROS production in human MCF7 cells at 10 to 30 uM by MitoSox red dye based spectrofluorimetric analysis; type: functional, cell-based; conditions: dose microM 10-30
In short: (§6)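 Cells were treated at 10, 20 and 30 μM and stained with MitoSOX Red. Red fluorescence from oxidized product was imaged and its intensity measured spectroscopically. Mean of three experiments ±SD.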

WI-38 [13] = experiment: Induction of mitochondrial membrane potential loss in human WI-38 cells at 10 to 30 uM by JC-1 staining based analysis; type: cell-based; conditions: wi-38, 30 µM, dose 10-30 µM; in short: as §3
MDA-MB-468 [14] = experiment: Induction of apoptosis in human MDA-MB-468 cells assessed as decrease in pBad expression at 10 to 30 uM by Western blot analysis; type: functional, cell-based; conditions: dose microM 10-30; in short: as §1
MDA-MB-468 [15] = experiment: Induction of mitochondrial membrane potential loss in human MDA-MB-468 cells by JC-1 staining based analysis; type: functional, cell-based; conditions: dose microM 10-30; in short: as §3
WI-38 [16] = experiment: Induction of apoptosis in human WI-38 cells assessed as increase in cleaved caspase-3 expression at 10 to 30 uM by Western blot analysis; type: cell-based; conditions: wi-38, 30 µM, dose 10-30 µM
[17] = Cytotoxicity against human WI-38 cells assessed as inhibition of cell proliferation by MTT assay; type: cell-based; conditions: read-out: LD50 (the source's name)
In short: (§7)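 MTT proliferation assay; cells exposed to compounds across 0-50 μM; LD50 derived from dose-dependent survival. Triple-negative MDA-MB-468, MDA-MB-231 and 4T1, ER+/PR+ MCF-7, and non-cancerous lung fibroblast WI-38 tested.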

MDA-MB-468 [18] = experiment: Induction of DNA damage in human MDA-MB-468 cells assessed as tail length at 30 uM measured after 24 hrs by comet assay; type: functional
In short: (§8)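 Cells given 0, 10, 20 and 30 μM; DNA strand breaks were assessed by single-cell gel electrophoresis (comet assay). Fragmented DNA migrates toward the anode, and tail length was measured against untreated cells.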

MDA-MB-468 [19] = experiment: Induction of ROS generation in human MDA-MB-468 cells assessed as increase in fluorescence intensity at 10 to 30 uM after 12 hrs in presence of ROS scavenger NAC by DCFDA staining based microscopy analysis; type: functional, cell-based; conditions: dose microM 10-30, time 12.0 hrs
In short: (§9)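 Cells were pre-treated with 10 mM N-acetyl cysteine (ROS scavenger), then given 10, 20 or 30 μM for 12 h. They were stained with 100 μM DCFDA for 30 min and read by fluorescence microscopy and spectrophotometric intensity. Three experiments, mean ±SD.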

MDA-MB-468 [20] = experiment: Induction of DNA damage in human MDA-MB-468 cells assessed as tail length at 20 uM measured after 24 hrs by comet assay; type: functional; in short: as §8
WI-38 [21] = experiment: Induction of ROS generation in human WI-38 cells assessed as increase in fluorescence intensity at 10 to 30 uM after 12 hrs by DCFDA staining based microscopy analysis; type: cell-based; conditions: wi-38, 12 h, dose 10-30 µM; in short: as §2
MCF7 [22] = experiment: Induction of apoptosis in human MCF7 cells measured after 24 hrs by annexinV-FITC/propidium iodide staining based flow cytometry analysis; type: functional, cell-based; conditions: dose microM 10-30, time 24.0 hrs; in short: as §5
MDA-MB-468 [23] = experiment: Induction of mitochondrial ROS production in human MDA-MB-468 cells at 10 to 30 uM by MitoSox red dye based spectrofluorimetric analysis; type: functional, cell-based; conditions: dose microM 10-30; in short: as §6
MDA-MB-468 [24] = experiment: Induction of apoptosis in human MDA-MB-468 cells at 30 uM measured after 24 hrs by annexinV-FITC/propidium iodide staining based flow cytometry analysis relative to control; type: functional; in short: as §5
[25] = Selectivity index, ratio of LD50 for human WI-38 cells to LD50 for human MDA-MB-468 cells assessed as inhibition of cell proliferation by MTT assay; type: toxicity; conditions: WI-38 cells and MDA-MB-468 cells, read-out: Selectivity Index; in short: as §4
MCF7 [26] = experiment: Induction of ROS generation in human MCF7 cells assessed as increase in fluorescence intensity at 10 to 30 uM after 12 hrs in presence of ROS scavenger NAC by DCFDA staining based microscopy analysis; type: functional, cell-based; conditions: dose microM 10-30, time 12.0 hrs; in short: as §9
MCF7 [27] = experiment: Induction of mitochondrial membrane potential loss in human MCF7 cells by JC-1 staining based analysis; type: functional, cell-based; conditions: dose microM 10-30; in short: as §3
WI-38 [28] = experiment: Induction of apoptosis in human WI-38 cells at 10 to 30 uM measured after 24 hrs by annexinV-FITC/propidium iodide staining based flow cytometry analysis; type: cell-based; conditions: wi-38, 24 h, dose 10-30 µM; in short: as §5
MDA-MB-468 [29] = experiment: Induction of apoptosis in human MDA-MB-468 cells assessed as increase in BAX/Bcl2 expression ratio at 10 to 30 uM by Western blot analysis; type: functional, cell-based; conditions: dose microM 10-30; in short: as §1
4T1 = experiment: Antiproliferative activity against mouse 4T1 cells assessed as inhibition of cell proliferation by MTT assay; type: functional; conditions: read-out: LD50 (the source's name); in short: as §7
MCF7 [30] = experiment: Induction of mitochondrial membrane potential loss in human MCF7 cells at 10 to 30 uM by JC-1 staining based analysis; type: functional, cell-based; conditions: dose microM 10-30, TDE = time-dependent effect; in short: as §3
MCF7 [31] = experiment: Antiproliferative activity against human MCF7 cells assessed as inhibition of cell proliferation by MTT assay; type: functional; conditions: read-out: LD50 (the source's name); in short: as §7
MDA-MB-468 [32] = experiment: Antiproliferative activity against human MDA-MB-468 cells assessed as inhibition of cell proliferation by MTT assay; type: functional; conditions: read-out: LD50 (the source's name); in short: as §7
MDA-MB-468 [33] = experiment: Induction of apoptosis in human MDA-MB-468 cells measured after 24 hrs by annexinV-FITC/propidium iodide staining based flow cytometry analysis; type: functional, cell-based; conditions: dose microM 10-30, time 24.0 hrs; in short: as §5
MDA-MB-231 = experiment: Antiproliferative activity against human MDA-MB-231 cells assessed as inhibition of cell proliferation by MTT assay; type: functional; conditions: read-out: LD50 (the source's name); in short: as §7

Structure (SMILES): Cc1ccc(C(=O)[C@@H]2Cc3c(ccc4ccccc34)O2)cc1
- Activity (MDA-MB-468 [1]): Active
- Activity (MCF7 [2]): Dose-dependent effect
- Activity (MDA-MB-468 [3]): Tde
- Activity (MDA-MB-468 [4]): inactive
- Activity (MDA-MB-468 [5]): Dose-dependent effect
- selectivity ratio [6]: 3.05
- selectivity ratio [7]: 3.41
- Activity (MDA-MB-468 [8]): Active
- Activity (MCF7 [9]): 61%
- Activity (MDA-MB-468 [10]): Active
- Selectivity Index [11]: 2.76
- Activity (MCF7 [12]): Active
- Activity (WI-38 [13]): Non-Toxic
- Activity (MDA-MB-468 [14]): Active
- Activity (MDA-MB-468 [15]): Dose-dependent effect
- Activity (WI-38 [16]): Non-Toxic
- CC50 [17]: 58 µM
- Activity (MDA-MB-468 [18]): 63 µm
- Activity (MDA-MB-468 [19]): inactive
- Activity (MDA-MB-468 [20]): 32 µm
- Activity (WI-38 [21]): Non-Toxic
- Activity (MCF7 [22]): Dose-dependent effect
- Activity (MDA-MB-468 [23]): Active
- Activity (MDA-MB-468 [24]): 69%
- selectivity ratio [25]: 3.87
- Activity (MCF7 [26]): inactive
- Activity (MCF7 [27]): Dose-dependent effect
- Activity (WI-38 [28]): Non-Toxic
- Activity (MDA-MB-468 [29]): Active
- CC50 (4T1): 21 µM
- Activity (MCF7 [30]): Tde
- CC50 (MCF7 [31]): 17 µM
- CC50 (MDA-MB-468 [32]): 15 µM
- Activity (MDA-MB-468 [33]): Dose-dependent effect
- CC50 (MDA-MB-231): 19 µM
